This passage reports Activity and IC50 results from ChEMBL document CHEMBL1137508, “Pentacyclic triterpenes. Part 5: synthesis and SAR study of corosolic acid derivatives as inhibitors of glycogen phosphorylases” (Bioorg Med Chem Lett, 2007).

Each structure is given as a SMILES string. Calls of active or inactive are those of the source. The calls are words filed in the database; no cut-off is given here.

The species named for the first assay is Oryctolagus cuniculus. As to the kind of experiment: (§1) Inhibition of rabbit muscle glycogen phosphorylase a. An outline of the steps: (§2)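 Rabbit muscle glycogen phosphorylase a activity was measured in the glycogen-synthesis direction by quantifying phosphate released from glucose-1-phosphate. Values are means of three experiments.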
On to `C[C@H]1[C@H](C)CC[C@]2(C(=O)O)CC[C@]3(C)C(=CC[C@@H]4[C@@]5(C)C[C@@H](OC(=O)CCC(=O)O)[C@H](OC(=O)CCC(=O)O)C(C)(C)[C@@H]5CC[C@]43C)[C@H]12`, for which the result was inactive. Same read-out and setting: with `C[C@H]1[C@H](C)CC[C@]2(C(=O)OCC(=O)O)CC[C@]3(C)C(=CC[C@@H]4[C@@]5(C)C[C@@H](O)[C@H](O)C(C)(C)[C@@H]5CC[C@]43C)[C@H]12` the entry was “inactive”.

Target in another assay: not listed separately
The assay is described as §1. Also noted: species or system Oryctolagus cuniculus. The method in brief:
as §2
As for `CC(=O)OC[C@H]1O[C@@H](OC(=O)[C@]23CC[C@@H](C)[C@H](C)[C@H]2C2=CC[C@@H]4[C@@]5(C)C[C@@H](O)[C@H](O)C(C)(C)[C@@H]5CC[C@@]4(C)[C@]2(C)CC3)[C@H](OC(C)=O)[C@@H](OC(C)=O)[C@@H]1OC(C)=O`, the IC50 (as a rule, the midpoint of a concentration-inhibition curve) turned out to be 373 µM.

The compound `CCCC(=O)O[C@@H]1C[C@]2(C)[C@H]3CC=C4[C@@H]5[C@@H](C)[C@H](C)CC[C@]5(C(=O)O)CC[C@@]4(C)[C@]3(C)CC[C@H]2C(C)(C)[C@H]1OC(=O)CCC` showed an IC50 of 78.7 µM. Same read-out and setting: under `CCOC(=O)COC(=O)[C@]12CC[C@@H](C)[C@H](C)[C@H]1C1=CC[C@@H]3[C@@]4(C)C[C@@H](O)[C@H](O)C(C)(C)[C@@H]4CC[C@@]3(C)[C@]1(C)CC2` stands 102 µM; under `C[C@H]1[C@H](C)CC[C@]2(C(=O)O)CC[C@]3(C)C(=CC[C@@H]4[C@@]5(C)C[C@@H](OC(=O)c6ccccc6)[C@H](O)C(C)(C)[C@@H]5CC[C@]43C)[C@H]12`, 5.1 µM; under `CC(=O)O[C@@H]1C[C@]2(C)[C@H]3CC=C4[C@@H]5[C@@H](C)[C@H](C)CC[C@]5(C(=O)O)CC[C@@]4(C)[C@]3(C)CC[C@H]2C(C)(C)[C@H]1O`, 37.7 µM. On the same count and under the same terms, under `CCC(=O)O[C@@H]1C[C@]2(C)[C@H]3CC=C4[C@@H]5[C@@H](C)[C@H](C)CC[C@]5(C(=O)O)CC[C@@]4(C)[C@]3(C)CC[C@H]2C(C)(C)[C@H]1O` stands 96.7 µM. With `C[C@H]1[C@H](C)CC[C@]2(C(=O)OCc3ccccc3)CC[C@]3(C)C(=CC[C@@H]4[C@@]5(C)C[C@@H](OS(C)(=O)=O)[C@H](O)C(C)(C)[C@@H]5CC[C@]43C)[C@H]12`, 43.4 µM corresponded to half-maximal inhibition (IC50).

With `CCCOC(=O)[C@]12CC[C@@H](C)[C@H](C)[C@H]1C1=CC[C@@H]3[C@@]4(C)C[C@@H](O)[C@H](O)C(C)(C)[C@@H]4CC[C@@]3(C)[C@]1(C)CC2`, the concentration for half-maximal inhibition (IC50) stood at 82.5 µM. Same read-out and setting: under `C[C@H]1[C@H](C)CC[C@]2(C(=O)OCn3cccn3)CC[C@]3(C)C(=CC[C@@H]4[C@@]5(C)C[C@@H](O)[C@H](O)C(C)(C)[C@@H]5CC[C@]43C)[C@H]12` stands 62.1 µM; under `C[C@H]1[C@H](C)CC[C@]2(C(=O)OCc3ccccc3)CC[C@]3(C)C(=CC[C@@H]4[C@@]5(C)C[C@@H]6OC6C(C)(C)[C@@H]5CC[C@]43C)[C@H]12` (single isomer, unassigned), 69.5 µM. The same measure, in the same setting: with `C[C@H]1[C@H](C)CC[C@]2(C(=O)OCc3ccccc3)CC[C@]3(C)C(=CC[C@@H]4[C@@]5(C)C[C@H](O)[C@H](O)C(C)(C)[C@@H]5CC[C@]43C)[C@H]12` the figure was 108 µM. The same measure, in the same setting: with `C[C@H]1[C@H](C)CC[C@]2(C(=O)O)CC[C@]3(C)C(=CC[C@@H]4[C@@]5(C)C[C@@H](O)[C@@H](O)C(C)(C)[C@@H]5CC[C@]43C)[C@H]12` [PYGENIC ACID A] the figure was 212 µM; with `C[C@H]1[C@H](C)CC[C@]2(C(=O)O[C@@H]3O[C@H](CO)[C@@H](O)[C@H](O)[C@H]3O)CC[C@]3(C)C(=CC[C@@H]4[C@@]5(C)C[C@@H](O)[C@H](O)C(C)(C)[C@@H]5CC[C@]43C)[C@H]12`, 106 µM. On to `C[C@H]1[C@H](C)CC[C@]2(C(=O)OCc3ccccc3)CC[C@]3(C)C(=CC[C@@H]4[C@@]5(C)C=C(O)C(=O)C(C)(C)[C@@H]5CC[C@]43C)[C@H]12`, for which the 50% inhibitory concentration (IC50) came out at 7.31 µM. Same read-out and setting: under `C[C@H]1[C@H](C)CC[C@]2(C(=O)OCc3ccccc3)CC[C@]3(C)C(=CC[C@@H]4[C@@]5(C)C[C@@H](O)C(=O)C(C)(C)[C@@H]5CC[C@]43C)[C@H]12` stands 31.8 µM.

The compound `Cc1ccc(S(=O)(=O)O[C@@H]2C[C@]3(C)[C@H]4CC=C5[C@@H]6[C@@H](C)[C@H](C)CC[C@]6(C(=O)OCc6ccccc6)CC[C@@]5(C)[C@]4(C)CC[C@H]3C(C)(C)[C@H]2O)cc1` showed an IC50 of 444 µM. This IC50 is about 14-fold higher than that of the compound before.

Turning to `C=CCOC(=O)[C@]12CC[C@@H](C)[C@H](C)[C@H]1C1=CC[C@@H]3[C@@]4(C)C[C@@H](O)[C@H](O)C(C)(C)[C@@H]4CC[C@@]3(C)[C@]1(C)CC2`, the IC50 came to 91.2 µM. Take `C[C@H]1[C@H](C)CC[C@]2(C(=O)O)CC[C@]3(C)C(=CC[C@@H]4[C@@]5(C)C[C@H](O)[C@H](O)C(C)(C)[C@@H]5CC[C@]43C)[C@H]12`: it took 116 µM to reach half-maximal inhibition (IC50). This IC50 and that of the compound before are within 1.5-fold of each other. In turn, `COC(=O)[C@]12CC[C@@H](C)[C@H](C)[C@H]1C1=CC[C@@H]3[C@@]4(C)C[C@@H](O)[C@H](O)C(C)(C)[C@@H]4CC[C@@]3(C)[C@]1(C)CC2` [COROSOLIC ACID METHYL ESTER] displayed an IC50 of 33.7 µM. Compared with the last compound, the IC50 is about 3.4-fold lower. On the same count and under the same terms, with `C[C@H]1[C@H](C)CC[C@]2(C(=O)OCc3ccccc3)CC[C@]3(C)C(=CC[C@@H]4[C@@]5(C)C[C@@H](O)[C@H](O)C(C)(C)[C@@H]5CC[C@]43C)[C@H]12` the figure was 41.2 µM; with `CCOC(=O)[C@]12CC[C@@H](C)[C@H](C)[C@H]1C1=CC[C@@H]3[C@@]4(C)C[C@@H](O)[C@H](O)C(C)(C)[C@@H]4CC[C@@]3(C)[C@]1(C)CC2`, 46.7 µM; with `C[C@H]1[C@H](C)CC[C@]2(C(=O)OCc3ccccc3)CC[C@]3(C)C(=CC[C@@H]4[C@@]5(C)C[C@@H](OC(=O)CCC(=O)O)[C@H](OC(=O)CCC(=O)O)C(C)(C)[C@@H]5CC[C@]43C)[C@H]12`, 722 µM.

In the case of `C[C@H]1[C@H](C)CC[C@]2(C(=O)OCc3ccccc3)CC[C@]3(C)C(=CC[C@@H]4[C@@]5(C)C[C@@H](O)[C@@H](O)C(C)(C)[C@@H]5CC[C@]43C)[C@H]12`, the IC50 turned out to be 324 µM. Same read-out and setting: with `CC(=O)O[C@@H]1C[C@]2(C)[C@H]3CC=C4[C@@H]5[C@@H](C)[C@H](C)CC[C@]5(C(=O)O)CC[C@@]4(C)[C@]3(C)CC[C@H]2C(C)(C)[C@H]1OC(C)=O` the figure was 35 µM; with `CCCCCC(=O)O[C@@H]1C[C@]2(C)[C@H]3CC=C4[C@@H]5[C@@H](C)[C@H](C)CC[C@]5(C(=O)O)CC[C@@]4(C)[C@]3(C)CC[C@H]2C(C)(C)[C@H]1O`, 3.26 µM; with `CCCC(=O)O[C@@H]1C[C@]2(C)[C@H]3CC=C4[C@@H]5[C@@H](C)[C@H](C)CC[C@]5(C(=O)O)CC[C@@]4(C)[C@]3(C)CC[C@H]2C(C)(C)[C@H]1O`, 77.9 µM. Turning to `CCC(=O)O[C@@H]1C[C@]2(C)[C@H]3CC=C4[C@@H]5[C@@H](C)[C@H](C)CC[C@]5(C(=O)O)CC[C@@]4(C)[C@]3(C)CC[C@H]2C(C)(C)[C@H]1OC(=O)CC`, the IC50 came to 73.7 µM. Turning to `C[C@H]1[C@H](C)CC[C@]2(C(=O)O)CC[C@]3(C)C(=CC[C@@H]4[C@@]5(C)C[C@@H](O)[C@H](O)C(C)(C)[C@@H]5CC[C@]43C)[C@H]12` [COROSOLIC ACID], half-maximal inhibition (IC50) required 20 µM. The same measure, in the same setting: with `CCCCOC(=O)[C@]12CC[C@@H](C)[C@H](C)[C@H]1C1=CC[C@@H]3[C@@]4(C)C[C@@H](O)[C@H](O)C(C)(C)[C@@H]4CC[C@@]3(C)[C@]1(C)CC2` the figure was 92.1 µM.
